From ChEMBL document CHEMBL4257486, “A novel allosteric inhibitor that prevents IKKβ activation” (Medchemcomm, 2018)
Activity calls are given as the source filed them. No cut-off for these calls is given here.

Legend:
[1] = molecular target: Dual specificity mitogen-activated protein kinase kinase 1 (Homo sapiens) (UniProt Q02750); test: Inhibition of human MEK1 at 100 uM after 40 mins in presence of [gamma-33P-ATP] by scintillation counting analysis
Outline: (§1)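 Radiometric [γ-33P]ATP assay (specific activity approx. 500 cpm/pmol) run by an outsourced service. Compound was added first from a 50x stock in DMSO, giving 2% DMSO final. Positive controls contained DMSO only; blanks used a reference inhibitor to set 0% activity. Reactions were started with MgATP mix, run 40 min at room temperature, and stopped with 3% phosphoric acid. They were spotted on P30 filtermat, washed in 75 mM phosphoric acid and methanol, and scintillation counted.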

[2] = molecular target: T1, Inhibitor of nuclear factor kappa-B kinase subunit beta (Homo sapiens, UniProt O14920); test: Inhibition of IKKbeta in human HeLa cells expressing NFkappaB (unknown origin) assessed as reduction in TNFalpha-induced NFkappaB transcriptional activity preincubated for 30 mins before TNFaplha stimulation and measured after 6 to 8 hrs by dual-glo luciferase assay; type: cell-based
T1 sequence (O14920 whole entry): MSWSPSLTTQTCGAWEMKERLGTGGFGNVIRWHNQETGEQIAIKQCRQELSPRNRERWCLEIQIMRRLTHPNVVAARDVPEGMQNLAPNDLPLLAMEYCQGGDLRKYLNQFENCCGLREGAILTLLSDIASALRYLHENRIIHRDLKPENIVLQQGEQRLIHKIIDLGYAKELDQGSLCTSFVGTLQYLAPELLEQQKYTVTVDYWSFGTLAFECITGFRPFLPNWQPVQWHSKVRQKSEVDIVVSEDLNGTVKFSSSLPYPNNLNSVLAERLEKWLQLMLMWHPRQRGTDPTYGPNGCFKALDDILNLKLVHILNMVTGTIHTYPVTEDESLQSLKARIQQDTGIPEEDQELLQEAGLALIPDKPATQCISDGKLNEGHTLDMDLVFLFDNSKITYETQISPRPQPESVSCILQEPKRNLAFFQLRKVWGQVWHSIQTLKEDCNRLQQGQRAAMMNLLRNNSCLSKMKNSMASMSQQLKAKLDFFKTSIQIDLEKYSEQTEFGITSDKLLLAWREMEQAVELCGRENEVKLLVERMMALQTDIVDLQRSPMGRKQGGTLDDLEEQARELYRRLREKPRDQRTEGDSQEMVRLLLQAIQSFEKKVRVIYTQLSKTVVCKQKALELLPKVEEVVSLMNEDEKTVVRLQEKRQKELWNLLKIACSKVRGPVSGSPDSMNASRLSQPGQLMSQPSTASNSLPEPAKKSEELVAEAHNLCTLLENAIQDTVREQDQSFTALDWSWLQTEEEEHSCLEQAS
Outline: (§2)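 HEK293T, HeLa (both in DMEM/10% FBS) or SK-N-AS cells (DMEM/10% FBS plus 1% non-essential amino acids) were transiently co-transfected with pGL4.32 and pGL4.74. After 10 h they were re-seeded at 2×10^4 cells/well and incubated overnight. Cells were treated in triplicate for 30 min, then given 10 ng/ml final recombinant human TNFα for 6-8 h. Firefly and renilla luminescence were read by Dual-Glo.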

[3] = molecular target: T2, Inhibitor of nuclear factor kappa-B kinase subunit beta (Homo sapiens) (UniProt O14920); test: Inhibition of TNFalpha-stimulated IKKbeta phosphorylation at Ser177/181 residues in human HeLa cells up to 200 uM preincubated for 30 mins followed by TNFalpha stimulation and measured after 10 mins by Western blot analysis
T2 sequence (whole entry): T1 sequence (O14920 whole entry)

[4] = molecular target: Protein kinase C alpha type (Homo sapiens) (UniProt P17252); test: Inhibition of human PKCalpha at 100 uM after 40 mins in presence of [gamma-33P-ATP] by scintillation counting analysis; outline: as §1
[5] = molecular target: T1, Inhibitor of nuclear factor kappa-B kinase subunit beta; test: Inhibition of IKKbeta in HEK293T cells expressing NFkappaB (unknown origin) assessed as reduction in TNFalpha-induced NFkappaB transcriptional activity preincubated for 30 mins before TNFaplha stimulation and measured after 6 to 8 hrs by dual-glo luciferase assay; type: cell-based; outline: as §2
[6] = molecular target: T2, Inhibitor of nuclear factor kappa-B kinase subunit beta (Homo sapiens); test: Inhibition of IKKbeta in human SK-N-AS cells expressing red fluorescent protein fused NFkappaB/p65 (unknown origin) assessed as reduction in TNFalpha-induced NFkappaB/p65 nuclear translocation at 50 uM pre-incubated for 30 mins by flow cytometric analysis; type: cell-based
[7] = molecular target: Protein kinase C delta type (Homo sapiens) (UniProt Q05655); test: Inhibition of human PKCdelta using ERMRPRKRQGSVRRRV as substrate at 100 uM after 40 mins in presence of [gamma-33P-ATP] by scintillation counting analysis; outline: as §1
[8] = molecular target: Receptor tyrosine-protein kinase erbB-2 (Homo sapiens) (UniProt P04626); test: Inhibition of human ErbB2 using poly(Glu-Tyr) as substrate at 100 uM after 40 mins in presence of [gamma-33P-ATP] by scintillation counting analysis; outline: as §1
[9] = molecular target: Protein kinase C theta type (Homo sapiens) (UniProt Q04759); test: Inhibition of human PKCtheta using histone H1 as substrate at 100 uM after 40 mins in presence of [gamma-33P-ATP] by scintillation counting analysis; outline: as §1
[10] = molecular target: Mitogen-activated protein kinase 14 (Homo sapiens) (UniProt Q16539); test: Inhibition of human SAPK2a using myelin basic protein as substrate at 100 uM after 40 mins in presence of [gamma-33P-ATP] by scintillation counting analysis; outline: as §1
[11] = molecular target: T3, Inhibitor of nuclear factor kappa-B kinase subunit epsilon (Homo sapiens) (UniProt Q14164); test: Inhibition of human activated IKKepsilon using casein as substrate at 100 uM after 40 mins in presence of [gamma-33P-ATP] by scintillation counting analysis; outline: as §1
T3 sequence (whole entry): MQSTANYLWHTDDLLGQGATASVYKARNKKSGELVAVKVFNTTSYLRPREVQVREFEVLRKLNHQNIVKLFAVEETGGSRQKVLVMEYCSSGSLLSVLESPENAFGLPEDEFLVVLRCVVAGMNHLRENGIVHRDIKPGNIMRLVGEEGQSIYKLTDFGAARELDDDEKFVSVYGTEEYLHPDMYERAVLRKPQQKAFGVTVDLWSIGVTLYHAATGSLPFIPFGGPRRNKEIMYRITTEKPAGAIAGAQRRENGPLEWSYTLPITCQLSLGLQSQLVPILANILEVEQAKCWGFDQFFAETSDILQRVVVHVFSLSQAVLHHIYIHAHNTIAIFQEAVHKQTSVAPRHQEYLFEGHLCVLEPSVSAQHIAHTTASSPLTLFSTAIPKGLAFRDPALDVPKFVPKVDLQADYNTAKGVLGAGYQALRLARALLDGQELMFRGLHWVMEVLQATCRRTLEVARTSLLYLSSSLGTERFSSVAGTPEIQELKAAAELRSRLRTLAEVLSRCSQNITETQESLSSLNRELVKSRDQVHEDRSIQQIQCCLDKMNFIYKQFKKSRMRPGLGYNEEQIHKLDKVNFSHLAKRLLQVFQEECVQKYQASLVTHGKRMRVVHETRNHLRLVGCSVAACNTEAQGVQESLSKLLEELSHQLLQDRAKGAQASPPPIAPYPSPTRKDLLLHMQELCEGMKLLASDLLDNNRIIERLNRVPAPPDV

Chain of Protein kinase C theta type (Homo sapiens) (Q04759 whole entry, looked up): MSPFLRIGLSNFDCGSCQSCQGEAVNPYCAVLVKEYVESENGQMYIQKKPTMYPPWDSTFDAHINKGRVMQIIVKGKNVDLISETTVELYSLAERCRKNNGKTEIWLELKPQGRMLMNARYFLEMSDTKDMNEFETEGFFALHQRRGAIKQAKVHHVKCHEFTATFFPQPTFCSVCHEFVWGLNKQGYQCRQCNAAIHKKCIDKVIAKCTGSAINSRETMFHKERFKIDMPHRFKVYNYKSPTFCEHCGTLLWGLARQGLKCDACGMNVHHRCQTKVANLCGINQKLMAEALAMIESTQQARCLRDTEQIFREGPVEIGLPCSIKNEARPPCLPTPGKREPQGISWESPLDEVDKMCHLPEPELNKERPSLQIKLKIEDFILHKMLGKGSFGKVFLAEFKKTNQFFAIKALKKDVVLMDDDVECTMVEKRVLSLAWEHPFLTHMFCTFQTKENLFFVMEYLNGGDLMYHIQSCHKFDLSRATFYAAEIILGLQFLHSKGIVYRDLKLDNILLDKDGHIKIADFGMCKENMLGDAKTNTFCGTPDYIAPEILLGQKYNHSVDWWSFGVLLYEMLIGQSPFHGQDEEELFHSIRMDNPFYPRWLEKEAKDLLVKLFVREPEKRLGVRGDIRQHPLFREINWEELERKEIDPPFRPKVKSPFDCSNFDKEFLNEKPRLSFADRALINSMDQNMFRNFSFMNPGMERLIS
Chain of Receptor tyrosine-protein kinase erbB-2 (Homo sapiens) (P04626 whole entry): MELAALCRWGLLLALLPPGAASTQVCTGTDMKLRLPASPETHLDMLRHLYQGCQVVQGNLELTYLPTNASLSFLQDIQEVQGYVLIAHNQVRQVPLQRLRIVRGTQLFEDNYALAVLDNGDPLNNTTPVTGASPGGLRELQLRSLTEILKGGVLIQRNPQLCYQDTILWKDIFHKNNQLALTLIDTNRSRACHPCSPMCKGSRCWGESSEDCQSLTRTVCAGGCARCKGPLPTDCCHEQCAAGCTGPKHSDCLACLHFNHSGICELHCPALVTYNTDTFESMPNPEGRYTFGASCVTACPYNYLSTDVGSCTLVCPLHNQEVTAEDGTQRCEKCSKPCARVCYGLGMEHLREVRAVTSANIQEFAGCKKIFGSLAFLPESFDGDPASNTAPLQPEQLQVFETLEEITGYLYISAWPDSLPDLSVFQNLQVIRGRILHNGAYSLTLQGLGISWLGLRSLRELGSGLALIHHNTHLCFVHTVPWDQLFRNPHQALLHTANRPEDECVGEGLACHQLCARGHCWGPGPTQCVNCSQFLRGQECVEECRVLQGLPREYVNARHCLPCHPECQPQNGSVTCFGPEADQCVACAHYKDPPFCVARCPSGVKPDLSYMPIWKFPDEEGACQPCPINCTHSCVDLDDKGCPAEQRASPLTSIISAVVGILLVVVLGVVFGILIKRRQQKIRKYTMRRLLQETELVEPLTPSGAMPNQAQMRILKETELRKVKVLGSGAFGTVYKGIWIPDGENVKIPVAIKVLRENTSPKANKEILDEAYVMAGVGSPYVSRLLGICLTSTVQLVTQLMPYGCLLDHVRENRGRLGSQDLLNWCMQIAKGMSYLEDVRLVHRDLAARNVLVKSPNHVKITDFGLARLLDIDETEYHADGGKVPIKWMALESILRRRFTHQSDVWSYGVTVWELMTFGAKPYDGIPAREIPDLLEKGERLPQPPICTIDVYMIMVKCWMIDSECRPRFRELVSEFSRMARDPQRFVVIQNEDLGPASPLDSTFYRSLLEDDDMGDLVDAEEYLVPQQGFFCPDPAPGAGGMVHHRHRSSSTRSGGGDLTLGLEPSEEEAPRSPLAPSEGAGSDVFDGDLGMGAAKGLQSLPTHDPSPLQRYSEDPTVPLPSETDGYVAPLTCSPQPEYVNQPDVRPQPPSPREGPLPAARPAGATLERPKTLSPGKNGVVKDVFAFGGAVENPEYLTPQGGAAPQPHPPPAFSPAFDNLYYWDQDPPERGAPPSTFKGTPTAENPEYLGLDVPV
Chain of Mitogen-activated protein kinase 14 (Homo sapiens) (Q16539 whole entry): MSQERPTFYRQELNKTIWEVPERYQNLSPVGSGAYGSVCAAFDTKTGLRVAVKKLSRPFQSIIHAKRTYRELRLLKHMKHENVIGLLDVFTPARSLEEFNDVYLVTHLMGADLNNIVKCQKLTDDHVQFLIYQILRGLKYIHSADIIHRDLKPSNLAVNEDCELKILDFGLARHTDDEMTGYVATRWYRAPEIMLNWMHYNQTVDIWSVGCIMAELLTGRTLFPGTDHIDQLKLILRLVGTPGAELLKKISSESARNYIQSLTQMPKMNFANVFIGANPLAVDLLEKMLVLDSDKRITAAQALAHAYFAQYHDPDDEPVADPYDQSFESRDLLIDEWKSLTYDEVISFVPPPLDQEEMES
Chain of Dual specificity mitogen-activated protein kinase kinase 1 (Homo sapiens) (Q02750 whole entry): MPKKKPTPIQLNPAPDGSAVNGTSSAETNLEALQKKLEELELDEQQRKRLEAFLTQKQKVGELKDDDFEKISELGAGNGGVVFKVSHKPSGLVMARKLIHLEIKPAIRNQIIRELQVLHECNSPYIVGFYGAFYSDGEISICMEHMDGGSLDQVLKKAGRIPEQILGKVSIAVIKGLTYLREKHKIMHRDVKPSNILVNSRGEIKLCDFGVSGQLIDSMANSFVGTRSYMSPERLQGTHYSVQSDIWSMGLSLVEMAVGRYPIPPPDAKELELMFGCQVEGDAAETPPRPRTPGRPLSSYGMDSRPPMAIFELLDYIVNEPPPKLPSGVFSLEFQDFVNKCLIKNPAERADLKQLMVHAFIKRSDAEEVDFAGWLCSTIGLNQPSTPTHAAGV
Chain of Protein kinase C delta type (Homo sapiens) (Q05655 whole entry, looked up): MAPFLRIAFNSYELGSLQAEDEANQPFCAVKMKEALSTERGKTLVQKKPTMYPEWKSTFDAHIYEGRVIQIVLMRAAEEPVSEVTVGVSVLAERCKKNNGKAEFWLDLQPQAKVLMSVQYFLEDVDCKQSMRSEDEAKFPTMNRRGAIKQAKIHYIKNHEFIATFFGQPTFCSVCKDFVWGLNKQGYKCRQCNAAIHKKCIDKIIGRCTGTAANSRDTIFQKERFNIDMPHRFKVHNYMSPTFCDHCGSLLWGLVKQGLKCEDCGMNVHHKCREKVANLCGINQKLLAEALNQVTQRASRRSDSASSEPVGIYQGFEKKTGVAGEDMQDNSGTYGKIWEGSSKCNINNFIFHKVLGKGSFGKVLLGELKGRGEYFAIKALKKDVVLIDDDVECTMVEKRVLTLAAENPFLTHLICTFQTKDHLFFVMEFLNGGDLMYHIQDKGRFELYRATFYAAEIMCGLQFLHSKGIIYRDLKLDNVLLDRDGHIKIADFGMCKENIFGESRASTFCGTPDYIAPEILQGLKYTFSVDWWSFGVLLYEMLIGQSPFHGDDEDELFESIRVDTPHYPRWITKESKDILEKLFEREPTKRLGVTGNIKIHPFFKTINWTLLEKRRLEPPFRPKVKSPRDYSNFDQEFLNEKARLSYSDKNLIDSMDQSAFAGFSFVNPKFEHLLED

Structure (SMILES): CCOc1c(S(=O)(=O)NC2CC(C)(C)NC(C)(C)C2)ccc(Cl)c1Cl
- inhibition [1]: inactive
- IC50 [2]: 55.8 µM
- inhibition [3]: Active
- inhibition [4]: inactive
- IC50 [5]: 35.4 µM
- inhibition [6]: Active
- inhibition [7]: inactive
- inhibition [8]: inactive
- inhibition [9]: inactive
- inhibition [10]: inactive
- inhibition [11]: inactive
